Consider one molecule from ChEMBL document CHEMBL3856239, “Synthesis and Antiobesity Properties of 6-(4-Chlorophenyl)-3-(4-((3,3-difluoro-1-hydroxycyclobutyl)methoxy)-3-methoxyphenyl)thieno[3,2-d]pyrimidin-4(3H)-one (BMS-814580): A Highly Efficacious Melanin Concentrating Hormone Receptor 1 (MCHR1) Inhibitor” (J Med Chem, 2016).

Series [1] is described as follows: Displacement of [Phe13,125I]Tyr19]-MCH from human MCHR1 E4Q/A5T double mutant expressed in HEK293 cells by TopCount scintillation counting method. It is filed as cell-based.
Series [2] is described as follows: Lipophilicity, log P of the compound at pH 7 by HPLC analysis. Type of series: physicochemical. The conditions noted are these: buffer. The gist of the method: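 LogP determined by HPLC at pH 7.0.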
Series [3] in a line: Protein binding in Sprague-Dawley rat plasma at 10 mg/kg, po qd for 4 days. Type of series: ADME, organism-based. The conditions noted are these: read-out: PPB.
The test system of the next series is Rattus norvegicus. Briefly: Antiobesity activity in pair-fed DIO Sprague-Dawley rat model assessed as reduction in caloric intake at 1 mg/kg, po qd for 28 days relative to vehicle control. Details: scale not given: the % may be the effect or the level left. Type of series: functional. In a few lines: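 Obese male SD rats on diet-induced obesity, 8/group, dosed orally once daily for 28 days with phosphate prodrug (0.03–3 mg/kg parent) in 14% propylene glycol/1% Tween/85% water; rimonabant 10 mg/kg control; pair-fed groups matched to 1 and 3 mg/kg intake; body weight and food measured daily, % change versus vehicle.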

A further series concerns the target T1, Cytochrome P450 2C8 (Homo sapiens, UniProt P10632).
T1 sequence (P10632 whole entry): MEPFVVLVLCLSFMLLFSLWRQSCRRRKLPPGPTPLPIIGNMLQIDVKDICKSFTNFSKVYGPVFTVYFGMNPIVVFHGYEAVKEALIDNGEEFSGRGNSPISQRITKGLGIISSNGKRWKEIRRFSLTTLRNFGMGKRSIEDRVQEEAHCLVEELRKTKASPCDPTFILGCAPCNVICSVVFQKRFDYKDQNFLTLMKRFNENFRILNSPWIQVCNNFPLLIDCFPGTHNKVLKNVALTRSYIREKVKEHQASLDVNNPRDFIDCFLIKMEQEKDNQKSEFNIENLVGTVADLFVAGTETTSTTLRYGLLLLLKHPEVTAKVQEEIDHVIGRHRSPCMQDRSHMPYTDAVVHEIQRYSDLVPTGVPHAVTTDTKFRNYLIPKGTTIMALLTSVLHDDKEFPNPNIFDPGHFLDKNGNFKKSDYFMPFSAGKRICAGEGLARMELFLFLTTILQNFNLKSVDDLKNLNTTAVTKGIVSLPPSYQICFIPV
Put plainly: Inhibition of CYP2C8 (unknown origin). It is filed as ADME. In a few lines:
(§1)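 CYP1A2, 2C8, 2C9, 2C19, 2D6 and 3A4 tested for inhibition, with 40 µM as the top tested limit.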

The target in a further series is Cytochrome P450 2C19 (Homo sapiens, UniProt P33261). Briefly: Inhibition of CYP2C19 (unknown origin). Type of series: ADME. In a few lines: as §1
Cytochrome P450 2C19, sequence (P33261 whole entry): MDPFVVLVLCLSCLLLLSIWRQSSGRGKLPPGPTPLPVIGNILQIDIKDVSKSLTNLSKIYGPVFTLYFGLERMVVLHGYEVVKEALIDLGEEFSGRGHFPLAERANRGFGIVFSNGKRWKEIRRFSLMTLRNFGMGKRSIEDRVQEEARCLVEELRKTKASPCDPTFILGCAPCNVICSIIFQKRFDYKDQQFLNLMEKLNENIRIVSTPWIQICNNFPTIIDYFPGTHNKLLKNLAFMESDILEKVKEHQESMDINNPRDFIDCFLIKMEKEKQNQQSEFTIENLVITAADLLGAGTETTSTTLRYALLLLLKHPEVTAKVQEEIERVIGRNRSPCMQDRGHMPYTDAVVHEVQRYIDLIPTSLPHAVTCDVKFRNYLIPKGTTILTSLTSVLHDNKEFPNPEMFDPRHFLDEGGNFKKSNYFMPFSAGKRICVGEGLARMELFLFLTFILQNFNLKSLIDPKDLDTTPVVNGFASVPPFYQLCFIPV
For a further series, the target named is Cytochrome P450 2D6 (Homo sapiens, UniProt P10635). Put plainly: Inhibition of CYP2D6 (unknown origin). It is filed as ADME.
Cytochrome P450 2D6, sequence (P10635 whole entry): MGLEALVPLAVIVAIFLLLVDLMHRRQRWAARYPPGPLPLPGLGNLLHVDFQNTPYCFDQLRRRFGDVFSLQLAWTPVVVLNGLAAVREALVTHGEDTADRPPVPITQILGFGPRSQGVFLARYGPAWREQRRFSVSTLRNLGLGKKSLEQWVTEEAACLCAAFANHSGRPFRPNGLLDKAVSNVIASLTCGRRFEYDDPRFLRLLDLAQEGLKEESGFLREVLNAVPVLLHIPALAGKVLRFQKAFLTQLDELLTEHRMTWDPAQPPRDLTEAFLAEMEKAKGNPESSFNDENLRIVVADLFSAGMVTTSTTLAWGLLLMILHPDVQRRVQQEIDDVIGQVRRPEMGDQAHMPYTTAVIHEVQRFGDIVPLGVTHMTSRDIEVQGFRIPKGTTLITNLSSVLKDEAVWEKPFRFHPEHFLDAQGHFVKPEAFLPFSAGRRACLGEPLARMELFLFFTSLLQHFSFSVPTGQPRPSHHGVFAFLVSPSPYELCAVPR
A short description of series [4]: Mutagenic activity in Salmonella typhimurium by Ames test. It is filed as toxicity. The conditions noted are these: salmonella enterica subsp. enterica serovar typhimurium.
The nature of series [5]: AUC in rat at 1 mg/kg, iv. Type of series: ADME, organism-based. Conditions: in vivo. The gist of the method: (§2)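 Rats, dogs and cynomolgus monkeys, n = 3: parent 1 mg/kg i.v. in PEG400:DMAC:water (70:5:25), or phosphate prodrug 10 mg/kg oral in Methocel:Tween80:water (0.5:0.1:99.4); plasma parent compound, Cmax, Tmax, AUC0-∞, half-life, clearance, Vss and bioavailability derived.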

A short description of series [6]: AUC in dog at 1 mg/kg, iv. It is filed as ADME, organism-based, Canis lupus familiaris. The conditions noted are these: in vivo. The gist of the method:
as §2

A short description of series [7]: Volume of distribution at steady state in rat at 1 mg/kg, iv. Type of series: ADME, organism-based. The conditions noted are these: in vivo, read-out: Vdss. The gist of the method:
(§3)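 Full PK in rat, dog and cynomolgus monkey. Oral arm: phosphate prodrug at 10 mg/kg parent-equivalent in Methocel:Tween80:water (0.5:0.1:99.4). Intravenous arm: parent at 1 mg/kg in PEG400:DMAC:water (70:5:25). n = 3 per species; individual Tmax values reported for dog and monkey.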

Series [8] can be described thus: Volume of distribution at steady state in cynomolgus monkey at 1 mg/kg, iv. It is filed as ADME, organism-based, Macaca fascicularis. Conditions: in vivo, read-out: Vdss. In a few lines:
as §3

For a further series, the species on record is Homo sapiens. Put plainly: Inhibition of human PDE4 using [3H]cAMP at 10 uM.

The molecule `COc1cc(-n2cnc3cc(-c4ccc(Cl)cc4)sc3c2=O)ccc1OCC1(O)CC(F)(F)C1` returned a Ki in series [1] of 16.9 nM. This molecule returned a logP in series [2] of 4.8. Besides, in series [3], the fraction unbound at 96 h was under 0.02. Further, the Activity in the series with Rattus norvegicus is listed as 14.3%; in [4] it was “Non-Toxic”. The INH on Cytochrome P450 2C8, on Cytochrome P450 2C19 and at Cytochrome P450 2D6 was over 40 µM throughout. Further, the AUC in series [5] is 11.5 µM·h; in [6], 5.2 µM·h. Further, the Vd worked out at 4.1 L/kg in [7] and 5.4 L/kg in series [8]. This molecule also showed an inhibition in the series listed under Homo sapiens of 68%.
